Test results taken from ChEMBL document CHEMBL3763147, “Small Molecule Inhibitors of Ca(2+)-S100B Reveal Two Protein Conformations” (J Med Chem, 2016).
Active and inactive are the calls of the source. No cut-off for these calls is given here.

Tests used:
[1] = Growth inhibition of human WM115 cells expressing low levels of S100-B by SYBR Green based fluorescence method; assay type: functional, cell-based; conditions: WM-115
[2] = Growth inhibition of human WM115 cells expressing high levels of S100-B by SYBR Green based fluorescence method; assay type: functional, cell-based; conditions: WM-115
Protein S100-B [3] = target: T1, Protein S100-B (Rattus norvegicus, UniProt P04631); assay: Displacement of TAMRA-TRTK12 from recombinant rat calcium loaded S100-B by […] analysis
T1 sequence (P04631 whole entry): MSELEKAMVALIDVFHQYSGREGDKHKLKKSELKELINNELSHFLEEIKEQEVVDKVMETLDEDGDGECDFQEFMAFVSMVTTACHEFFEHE

Protein S100-B [4] = target: T1, Protein S100-B; assay: Displacement of TAMRA-TRTK12 from recombinant rat calcium loaded S100-B by fluorescence polarization competition assay
[5] = target: T2, Protein S100-B (Rattus norvegicus) (UniProt P04631); assay: Displacement of TAMRA-TRTK12 from recombinant rat calcium loaded S100-B at <1 mM by fluorescence polarization competition assay
T2 sequence (whole entry): T1 sequence (P04631 whole entry)

Protein S100-B [6] = target: T1, Protein S100-B; assay: Binding affinity to recombinant rat calcium loaded S100-B by isothermal titration calorimetry
Protein S100-B [7] = target: T1, Protein S100-B; assay: Binding affinity to recombinant rat calcium loaded S100-B by fluorescence spectrophotometric analysis
Summary of the method: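 Competition fluorescence polarization against 10 nM TAMRA-labelled TRTK12 peptide (CapZ residues 265–276) with 1 µM Ca2+-loaded rat S100B. Buffer: 50 mM HEPES pH 7.2, 100 mM KCl, 15 mM NaCl, 10 mM CaCl2, 0.01% Triton X-100, 0.5% DMSO. Compounds titrated from the highest concentration possible. Read at room temperature (ex 544/em 590 nm). KD calculated from the IC50 using the Nikolovska-Coleska equation.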

SMILES	EC50 [1] [µM]	EC50 [2] [µM]	Kd (Protein S100-B [3]) [µM]	IC50 (Protein S100-B [4]) [µM]	Activity [5]	Kd (Protein S100-B [6]) [µM]	Kd (Protein S100-B [7]) [µM]
N=C(N)c1ccc(Oc2ccc(-c3cc4ccc(C(=N)N)cc4[nH]3)cc2)cc1	< 1	< 1	6	66.6	–	–	–
N=C(NCCCCCCCN)c1ccc(OCCCCCCCOc2ccc(C(=N)NCCCCCCCN)cc2)cc1	25.4	24.3	0.5	6.7	–	–	–
c1cc(C2=NCCCCN2)ccc1OCCCCCCCOc1ccc(C2=NCCCCN2)cc1	9.2	7.8	–	–	inactive	–	–
c1cc(C2=NCCCN2)ccc1OCCCCCCCCOc1ccc(C2=NCCCN2)cc1	37.9	24.8	–	–	inactive	–	–
CNC(=O)NC(=N)c1ccc(OCCCCCCCOc2ccc(C(=N)NC(=O)NC)cc2)cc1	146	131	89.5	982	–	–	–
N=C(N)c1ccc(OCCCCCCCOc2ccc(C(=N)N)cc2)cc1 [HEPTAMIDINE]	25.6	11.5	–	–	–	–	–
c1cc(C2=NCCCCN2)ccc1OCCCCCCOc1ccc(C2=NCCCCN2)cc1	301	264	–	–	inactive	–	–
c1cc(C2=NCCCN2)ccc1OCCCCCOc1ccc(C2=NCCCN2)cc1	284	203	–	–	inactive	–	–
c1cc(C2=NCCCN2)ccc1OCCCCCCOc1ccc(C2=NCCCN2)cc1	42.7	44.1	–	–	inactive	–	–
N=C(NCCCCCN)c1ccc(OCCCCCOc2ccc(C(=N)NCCCCCN)cc2)cc1	–	–	4.6	51.1	–	–	–
N=C(N)c1ccc(OCCCCCCCCOc2ccc(C(=N)N)cc2)cc1	234	245	–	–	–	–	–
c1cc(C2=NCCN2)ccc1OCCCCCCCOc1ccc(C2=NCCN2)cc1	21.2	32.2	203	–	inactive	–	–
c1cc(C2=NCCN2)ccc1OCCCCCCCCOc1ccc(C2=NCCN2)cc1	24.3	21.8	–	–	inactive	–	–
c1cc(C2=NCCCN2)ccc1OCCCCCCCOc1ccc(C2=NCCCN2)cc1	289	612	–	–	inactive	–	–
c1cc(C2=NCCCCN2)ccc1OCCCCCCCCOc1ccc(C2=NCCCCN2)cc1	4.8	5.4	–	–	inactive	–	–
CCCN(CCCOc1ccc(C(=N)N)cc1)CCCOc1ccc(C(=N)N)cc1	500	864	–	–	–	–	–
N=C(N)c1ccc(OCCCCCOc2ccc(C(=N)N)cc2)cc1 [PENTAMIDINE]	16.7	16.3	–	–	–	50	44
c1cc(C2=NCCN2)ccc1OCCCCCCOc1ccc(C2=NCCN2)cc1	34.5	52	–	–	inactive	–	–
N=C(N)c1ccc(OCCCN(CCCOc2ccc(C(=N)N)cc2)Cc2ccccc2)cc1	41	51.8	–	–	–	–	–
c1cc(C2=NCCN2)ccc1OCCCCCOc1ccc(C2=NCCN2)cc1	38.9	56.2	–	–	inactive	–	–
N=C(NC(=O)Nc1ccccc1)c1ccc(OCCCCCCCOc2ccc(C(=N)NC(=O)Nc3ccccc3)cc2)cc1	0.5	0.4	–	–	–	–	–
c1cc(C2=NCCCCN2)ccc1OCCCCCOc1ccc(C2=NCCCCN2)cc1	19	20	–	–	inactive	–	–
N=C(NCCCCCCCN)c1ccc(OCCCCCCCCOc2ccc(C(=N)NCCCCCCCN)cc2)cc1	45.8	46.3	1.6	18.3	–	–	–
